According to ChEMBL document CHEMBL1124688, “9,11-Epoxy-9-homo-14-thiaprost-5-enoic acid derivatives: potent thromboxane A2 antagonists” (J Med Chem, 1989):
Values joined by “and” are separate entries in the source; they are usually repeats but may differ in a detail not shown here. Equal entries are not always repeated.

Key:
[1] = organism: Cavia porcellus; assay: Duration of action of compound for inhibition of arachidonic acid-induced response in guinea pigs; format: functional
[2] = organism: Rattus norvegicus; assay: Concentration required to elicit 50% of the maximal contraction of rat stomach strip; format: functional
Method in brief: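 Rat stomach strip contraction was measured as the concentration giving 50% of the maximal contraction produced by 3×10^-7 M serotonin.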

[3] = organism: Homo sapiens; assay: In vitro evaluation for arachidonic acid induced platelet aggregation of human platelet-rich plasma; format: functional; details: read-out: I50
Method in brief: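 Human platelet-rich plasma was aggregated with arachidonic acid (800 μM). An ADP (20 μM)-induced aggregation run served as a counter-screen.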

[4] = biological target: T1, Thromboxane A2 receptor (Homo sapiens, UniProt P21731); assay: Inhibition of specific binding of HSQ(5,6-di-3H-SQ 29,548) in washed platelets; set-up: species or system Cavia porcellus
T1 sequence (P21731 whole entry): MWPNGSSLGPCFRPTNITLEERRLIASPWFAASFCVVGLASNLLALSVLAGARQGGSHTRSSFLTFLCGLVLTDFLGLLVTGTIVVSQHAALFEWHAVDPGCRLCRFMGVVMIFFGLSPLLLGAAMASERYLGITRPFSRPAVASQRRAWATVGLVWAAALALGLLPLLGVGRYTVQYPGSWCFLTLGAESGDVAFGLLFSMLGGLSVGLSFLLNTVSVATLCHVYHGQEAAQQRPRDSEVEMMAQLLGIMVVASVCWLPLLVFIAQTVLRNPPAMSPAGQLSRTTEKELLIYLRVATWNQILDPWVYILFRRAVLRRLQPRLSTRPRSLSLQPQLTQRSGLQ

[5] = organism: Homo sapiens; assay: Percent inhibition on the synthesis of thromboxane B2 at a dose of 100 uM; format: functional
Method in brief: (§1)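 Arachidonic acid metabolism was measured in a lysed platelet preparation. Thromboxane synthesis (as TxB2) and PGE2 production were determined at each listed test concentration.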

[6] = organism: Homo sapiens; assay: Percentage stimulation on the synthesis of PGE-2 was at a dose of 31 uM; format: functional; method in brief: as §1
[7] = organism: Cavia porcellus; assay: Duration of action of compound for Inhibition of arachidonic acid-induced response in guinea pigs; format: functional
[8] = organism: Homo sapiens; assay: Percentage stimulation on the synthesis of PGE-2 was at a dose of 100 uM; format: functional; method in brief: as §1
[9] = organism: Homo sapiens; assay: Percentage stimulation on the synthesis of PGE-2 was at a dose of 10 uM; format: functional; method in brief: as §1
[10] = organism: Homo sapiens; assay: Percent inhibition on the synthesis of thromboxane B2 at a dose of 1.0 uM; format: functional; method in brief: as §1
[11] = organism: Homo sapiens; assay: Percent inhibition on the synthesis of thromboxane B2 at a dose of 3.1 uM; format: functional; method in brief: as §1
[12] = tested on: Cavia porcellus; assay: Change in mean arterial blood pressure in guinea pigs by 1 mg/kg of intravenously administered compound; format: functional, Artery; details: route intravenous
Method in brief: (§2)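 Anesthetized guinea pigs were challenged with arachidonic acid, and lung mechanics (lung resistance, dynamic compliance) and mean arterial blood pressure were recorded. Compounds were given as a 1.0 mg/kg rapid iv infusion, with n = 5 versus vehicle. Inhibition above 100% denotes reversal of the blood-pressure response.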

[13] = organism: Homo sapiens; assay: Percent inhibition on the synthesis of thromboxane B2 at a dose of 10 uM; format: functional; method in brief: as §1
[14] = organism: Homo sapiens; assay: Percentage stimulation on the synthesis of PGE-2 at a dose of 1.0 uM; format: functional; method in brief: as §1
[15] = organism: Cavia porcellus; assay: In vitro evaluation for antagonist activity against the contraction-induced by 9,11-azo-PGH2 (0.1 ug/mL); format: functional; details: read-out: I50
Method in brief: (§3)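 Guinea pig trachea spirals were contracted by either 9,11-azo-PGH2 (a stable PGH2/TxA2 mimetic) or histamine, and compounds were tested for blockade of these contractions.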

[16] = biological target: T1, Thromboxane A2 receptor; assay: Compound was evaluated for inhibition of specific binding of HSQ (5,6-di-3H-SQ 29,548) in washed platelets; set-up: species or system Cavia porcellus
[17] = organism: Cavia porcellus; assay: In vitro evaluation for antagonist activity against the contraction-induced by histamine (1 ug/mL); format: functional; details: read-out: I50; method in brief: as §3
[18] = organism: Homo sapiens; assay: Percent inhibition on the synthesis of thromboxane B2 at a dose of 31 uM.; format: functional; method in brief: as §1
[19] = organism: Homo sapiens; assay: Percentage stimulation on the synthesis of PGE-2 was at a dose of 3.1 uM; format: functional; method in brief: as §1
[20] = organism: Homo sapiens; assay: Percentage stimulation on the synthesis of PGE-2 was at a dose of 33 uM; format: functional; method in brief: as §1
[21] = organism: Homo sapiens; assay: Percent inhibition on the synthesis of thromboxane B2 at a dose of 333 uM; format: functional; method in brief: as §1
[22] = organism: Homo sapiens; assay: Percentage stimulation on the synthesis of PGE-2 was at a dose of 333 uM; format: functional; method in brief: as §1
[23] = tested on: Cavia porcellus; assay: Inhibition of arachidonic acid-induced response in guinea pigs by 1 mg/kg of intravenously administered compound; format: functional; set-up: scale not given: the % may be the effect or the level left; details: route intravenous; method in brief: as §2
[24] = organism: Homo sapiens; assay: Percentage stimulation on the synthesis of PGE-2 was at a dose of 1000 uM; format: functional; method in brief: as §1
[25] = organism: Homo sapiens; assay: Percentage stimulation on the synthesis of PGE-2 at a dose of 10 uM; format: functional; method in brief: as §1
[26] = organism: Homo sapiens; assay: Percent inhibition on the synthesis of thromboxane B2 at a dose of 1000 uM; format: functional; method in brief: as §1
[27] = organism: Homo sapiens; assay: Percentage stimulation on the synthesis of PGE-2 at a dose of 333 uM; format: functional; method in brief: as §1
[28] = organism: Homo sapiens; assay: Percentage stimulation on the synthesis of PGE-2 at a dose of 33 uM; format: functional; method in brief: as §1
[29] = organism: Homo sapiens; assay: Percentage stimulation on the synthesis of PGE-2 at a dose of 1000 uM; format: functional; method in brief: as §1
[30] = tested on: Cavia porcellus; assay: Change in mean arterial blood pressure(MABP) in guinea pigs by 1 mg/kg of intravenously administered compound; format: functional, Artery; details: route intravenous, 1 mg/kg; method in brief: as §2
[31] = organism: Rattus norvegicus; assay: maximal contraction of rat stomach strip by 3 x 10e -7M serotonin; format: functional
[32] = organism: Homo sapiens; assay: Percentage stimulation on the synthesis of PGE-2 at a dose of 100 uM; format: functional; method in brief: as §1

CCCCCC(C)SCC1C2CCC(O2)C1C/C=C\CCCC(=O)O (stereo unspecified)
Duration [1]: 0 min

CCCCCCSC[C@H]1C2CCC(O2)[C@H]1C/C=C\CCCC(=O)O (stereo partly specified)
A50 [2]: 39 µM

C=CCCSCC1C2CCC(O2)C1C/C=C\CCCC(=O)O (stereo unspecified)
IC50 [3]: 200 nM | A50 [2]: 32 µM | Kd [4]: 49 nM

CCCCCCSC[C@H]1C2CC[C@@H](O2)[C@H]1C/C=C\CCCC(=O)O (single isomer, unassigned; (-))
IC50 [3]: 1000 nM | Inhibition [5]: 69% | A50 [2]: 25 µM | Stimulation [6]: 404% | Duration [7]: <60 min | Stimulation [8]: 556% | Stimulation [9]: 230% | Inhibition [10]: 7% | Inhibition [11]: 3% | Activity MABP [12]: 107% and 153% | Inhibition [13]: 17% | Stimulation [14]: 174% | IC50 [15]: 500 nM | Kd [16]: 1.6 nM | IC50 [17]: > 100000 nM | Inhibition [18]: 29% | Stimulation [19]: 137%

CC/C=C\CCSCC1C2CCC(O2)C1C/C=C\CCCC(=O)O (stereo unspecified)
Stimulation [20]: 420% | Inhibition [21]: 56.9% | IC50 [3]: 200 nM | Stimulation [22]: 1340% | Inhibition [5]: 24.4% | A50 [2]: 0.2 µM | Duration [7]: >60 min | Activity [23]: 245% and 97% | Stimulation [8]: 900% | Stimulation [24]: 1920% | Stimulation [25]: 210% | IC50 [15]: 380 nM | Kd [16]: 0.4 nM | IC50 [17]: > 100000 nM | Inhibition [26]: 91.2%

C=CCSCC1C2CCC(O2)C1C/C=C\CCCC(=O)O (stereo unspecified)
Duration [1]: >60 min | Stimulation [27]: 1650% | Inhibition [21]: 51.8% | IC50 [3]: 500 nM | Stimulation [28]: 380% | Stimulation [29]: 1820% | Inhibition [5]: 22.1% | Agonist activity [30]: 115% and 165% | Contraction [31]: 26% | Kd [4]: 76 nM | Activity [23]: 273% and 98% | Stimulation [25]: 220% | Stimulation [32]: 860% | IC50 [15]: 3800 nM | IC50 [17]: > 100000 nM | Inhibition [26]: 61.5%

CCCCSCC1C2CCC(O2)C1C/C=C\CCCC(=O)O (stereo unspecified)
Duration [1]: <60 min | Agonist activity [30]: 58% and 98% | Activity [23]: 136% and 180%

CCCCCCS(=O)(=O)CC1C2CCC(O2)C1C/C=C\CCCC(=O)O (stereo unspecified)
A50 [2]: 8 µM

CCCCCC[S+]([O-])CC1C2CCC(O2)C1C/C=C\CCCC(=O)O (stereo unspecified)
Contraction [31]: 9% | A50 [2]: 21 µM

CCC/C=C\CSCC1C2CCC(O2)C1C/C=C\CCCC(=O)O (stereo unspecified)
A50 [2]: 4.3 µM | Duration [7]: <60 min | Activity MABP [12]: 98% and 194% | IC50 [15]: 1600 nM | IC50 [17]: > 100000 nM

O=C(O)CCC/C=C\CC1C2CCC(O2)C1CSCCOc1ccccc1 (stereo unspecified)
A50 [2]: 0.1 µM

O=C(O)CCC/C=C\CC1C2CCC(O2)C1CSCCCc1ccccc1 (stereo unspecified)
A50 [2]: 0.2 µM
